Experimental data: ChEMBL document CHEMBL2069274, “Novel 3-nitro-1H-1,2,4-triazole-based amides and sulfonamides as potential antitrypanosomal agents” (J Med Chem, 2012)
pIC50: −log10 of the molar value. Calls of active or inactive are those of the source. The rule behind the calls is not given here.

How the values were obtained:
Leishmania donovani = assay: Antileishmanial activity against Leishmania donovani MHOM-ET67/L82 amastigotes; assay type: functional, organism-based
Outline: (§1)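 96-well format screens: bloodstream-form T. b. rhodesiense trypomastigotes, T. cruzi amastigotes within infected L6 rat skeletal myoblasts, axenically grown L. donovani amastigotes, and uninfected L6 cells for cytotoxicity. IC50 (μM) obtained by linear regression from sigmoidal dose–inhibition curves.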

[1] = Selectivity index, ratio of IC50 for rat L6 cells to IC50 for Leishmania donovani MHOM-ET67/L82 amastigotes
[2] = Selectivity index, ratio of IC50 for rat L6 cells to IC50 for Trypanosoma brucei rhodesiense STIB900 trypomastigotes
[3] = tested on: Trypanosoma brucei rhodesiense; assay: Antitrypanosomal activity against Trypanosoma brucei rhodesiense STIB 900 trypomastigotes; assay type: functional, organism-based; outline: as §1
L6 = assay: Cytotoxicity against rat L6 cells; assay type: cell-based; outline: as §1
[4] = Selectivity index, ratio of IC50 for rat L6 cells to IC50 for Trypanosoma cruzi Tulahuen C4 amastigotes
Trypanosoma cruzi [5] = assay: Ratio of benznidazole IC50 to compound IC50 for Trypanosoma cruzi Tulahuen C4 amastigotes; assay type: functional
Trypanosoma cruzi [6] = assay: Antitrypanosomal activity against Trypanosoma cruzi Tulahuen C4 amastigotes; assay type: functional, organism-based; outline: as §1
[7] = biological target: Trypanothione reductase (Trypanosoma brucei brucei) (UniProt P39051); assay: Inhibition of Trypanosoma brucei brucei trypanothione reductase at <100 uM
[8] = tested on: Trypanosoma brucei brucei; assay: Antitrypanosomal activity against bloodstream form of Trypanosoma brucei brucei Lister 427 clone 221a overexpressing tet-inducible NTR in absence of tetracycline after 3 days; conditions: 72 h
[9] = tested on: Trypanosoma brucei brucei; assay: Selectivity ratio of IC50 for Trypanosoma brucei brucei Lister 427 clone 221a overexpressing tet-inducible NTR in absence of tetracycline to IC50 for Trypanosoma brucei brucei overexpressing tet-inducible NTR in presence of tetracyclin
[10] = tested on: Trypanosoma brucei brucei; assay: Activity of Trypanosoma brucei brucei recombinant Type I nitroreductase assessed as oxidised NADH level by spectrophotometric analysis
Outline: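 His-tagged recombinant TbNTR, purified, assayed spectrophotometrically at 340 nm with nitrotriazole substrate (100 μM) and NADH (100 μM); activity expressed as nmol NADH oxidized min−1 mg−1 enzyme.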

[11] = tested on: Trypanosoma brucei brucei; assay: Antitrypanosomal activity against bloodstream form of Trypanosoma brucei brucei Lister 427 clone 221a; assay type: functional, organism-based
Outline: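 Bloodstream-form parasites seeded at 1 × 10^3 per ml in growth medium with a range of compound concentrations; where required, TbNTR expression induced with tetracycline (1 μg/mL). Incubation 3 days at 37 °C, then Alamar blue added for a further 16 h. Cell density read and IC50 determined.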

[12] = tested on: Trypanosoma brucei brucei; assay: Antitrypanosomal activity against bloodstream form of Trypanosoma brucei brucei Lister 427 clone 221a overexpressing tet-inducible NTR in presence of tetracycline after 3 days; conditions: 72 h

Trypanothione reductase (Trypanosoma brucei brucei), sequence (P39051 whole entry, looked up): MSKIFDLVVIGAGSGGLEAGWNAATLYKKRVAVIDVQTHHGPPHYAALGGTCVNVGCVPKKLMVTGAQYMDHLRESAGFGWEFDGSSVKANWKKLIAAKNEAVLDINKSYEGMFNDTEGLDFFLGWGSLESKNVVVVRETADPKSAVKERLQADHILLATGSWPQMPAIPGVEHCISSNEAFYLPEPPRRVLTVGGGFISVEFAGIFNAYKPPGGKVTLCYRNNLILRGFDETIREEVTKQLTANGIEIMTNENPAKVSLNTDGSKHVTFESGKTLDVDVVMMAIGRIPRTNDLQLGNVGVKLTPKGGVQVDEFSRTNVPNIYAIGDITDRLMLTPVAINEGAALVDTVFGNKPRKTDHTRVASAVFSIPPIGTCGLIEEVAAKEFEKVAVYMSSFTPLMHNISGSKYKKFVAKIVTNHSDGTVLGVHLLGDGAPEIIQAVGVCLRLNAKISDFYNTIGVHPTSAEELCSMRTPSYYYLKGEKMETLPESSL

Row | SMILES | pIC50 (Leishmania donovani) | selectivity ratio [1] | selectivity ratio [2] | pIC50 [3] | pIC50 (L6) | selectivity ratio [4] | Ratio IC50 (Trypanosoma cruzi [5]) | pIC50 (Trypanosoma cruzi [6]) | inhibition [7] | pIC50 [8] | Ratio IC50 [9] | Activity [10] | pIC50 [11] | pIC50 [12]
1 | Cc1ccc2nc(NC(=O)Cn3cnc([N+](=O)[O-])n3)sc2c1 | 5.23 | 28.7 | 14.8 | 4.94 | 3.77 | 94.4 | 0.9 | 5.74 | – | – | – | – | – | –
2 | O=[N+]([O-])c1ncn(CCCNS(=O)(=O)c2ccc(C(F)(F)F)cc2)n1 | 4.88 | – | 467 | 6.30 | 3.63 | 656 | 4.4 | 6.44 | inactive | 5.11 | 31 | Active | 5.47 | 6.60
3 | O=C(Cn1cnc([N+](=O)[O-])n1)Nc1nc2ccc(Cl)cc2s1 | 5.24 | 28 | 3.4 | 4.31 | 3.79 | 24.8 | 0.2 | 5.18 | – | – | – | – | – | –
4 | O=[N+]([O-])c1ncn(CCCNS(=O)(=O)c2ccc(Cl)s2)n1 | 4.48 | 7.4 | 122 | 5.70 | 3.61 | 556 | 3.6 | 6.36 | – | 5.36 | 19 | – | 5.64 | 6.64
5 | O=C(Cn1cnc([N+](=O)[O-])n1)Nc1nc2cc(Cl)ccc2o1 | 5.33 | 5.6 | < 1 | 4.46 | 4.58 | 3.3 | 0.2 | 5.10 | – | – | – | – | – | –
6 | O=C(NCCCn1cnc([N+](=O)[O-])n1)c1ccc2ccccc2n1 | 4.70 | – | – | 5.49 | 3.66 | 1580 | 11.3 | 6.86 | inactive | – | – | Active | < 5.00 | –
7 | O=C(NCCn1cnc([N+](=O)[O-])n1)c1ccc(C(F)(F)F)cc1 | 4.48 | – | – | 5.50 | < 3.56 | > 625 | 3.6 | 6.36 | inactive | 5.90 | 14 | Active | 5.89 | 7.05
8 | O=[N+]([O-])c1ncn(CCCCNS(=O)(=O)c2ccc(OC(F)(F)F)cc2)n1 | 5.11 | 14.4 | 235 | 6.32 | 3.95 | 552 | 7.7 | 6.69 | – | – | – | – | – | –
